In the EternaBench riboswitch data:

Tested on: MS2 coat protein
Experiment: apparent Kd, MS2 coat protein; higher = weaker binding; RNA-MaP array; FMN 200 µM where present
In short: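 Green signal from SNAP-549-labelled MS2 coat protein was normalised to red-channel RNA signal and to the median Fmax of control clusters. The protein was titrated from 0.7 or 1.5 nM, doubling to 3 µM, without and then with constant ligand, over designs transcribed by stalled E. coli RNA polymerase on Illumina sequencing-chip clusters, in 100 mM Tris-HCl pH 7.5, 80 mM KCl, 4 mM MgCl2, BSA, DTT, yeast tRNA and Tween-20. The apparent Kd is the median of filtered per-cluster binding-curve fits.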

[1] = designed as: ON switch for flavin mononucleotide, no ligand
[2] = ligand present: flavin mononucleotide, designed as: ON switch for flavin mononucleotide
[3] = designed as: OFF switch for flavin mononucleotide, no ligand
[4] = ligand present: flavin mononucleotide, designed as: OFF switch for flavin mononucleotide

Sequence | apparent Kd [1] [nM] | apparent Kd [2] [nM] | apparent Kd [3] [nM] | apparent Kd [4] [nM]
AACAGGGAUUCAGGAUAUAUUAGCCGAGGCCGCGUAGAAGGGAAAUCCUGACAUGAGGAUCACCCAUGUCGACCCGCCUUCCAC | 23.1 | 22.9 |  | 
GAGAUCAUCACAGGAUAUGCAUUCCAUAAGUGGGCAGAAGGGUGAGAUUCAAGUGGACAUGAGGAUCACCCAUGUAUACUGCCU | 33.1 | 17.3 |  | 
AAAAGUUUGGAGGAUAUCCAUCCAAACGGAUAAGGAGAAGGCCGGACAUGAGGAUCACCCAUGUGAUUAGGUUA |  |  | 14.2 | 24.8
UUGCGGUAGGAGAAGGACAGAGGCGGAAACACAAACAUGAGGAUCACCCAUGUAGGAUAUCCUACCUAACGCGGAUCCCUCCAG |  |  | 11.1 | 34.6
UUUAUGUAGGAGAAGGAGGACUUCAUGAGGAUCACCCAUGUGUUAGGACUUAGGAUAUUUGACGACAUGAGGAUCACCCAUGUG | 64.3 | 56.5 |  | 
GCCUCACAUGAGGAUCACCCAUGUCAGGAUAUAGGAGACGGCAGAAAUUCUGCCGUCGCUAGAAGGGACUGGCA |  |  | 44.2 | 86.9
GGAUAGGACAGAGGAUAUACAGAUAGGAUCUACUAUCAAACAGUCCUGACAUGAGGAUCACCCAUGUAGAAGGCUGUCCUAUCG |  |  | 21.9 | 107
CAGUACUGAGGAUAUACAUGAGGAUCACCCAUGUGUUCCAGCUAGGAUACUAGCAAAAGUAGAAGGCAGUACUG |  |  | 24.6 | 443
CCAUCGAGUGUGAGGAUAUGCUGGUCCUUGGAUCAGCAGAAGGCACAUGAGGAUCACCCAUGUGGAAACGGUGG |  |  | 26.6 | 191
AUGUGGUGCGUAGGAUAUCAUUGAGGAAAACCCUGAGAAGGACGUGAGGACAUGAGGAUCACCCAUGUGGAUCACCCAUGUCAU |  |  | 237 | 237
AGGGCUUAAUGGCCCUAUGAGAUGAGAAGGGUAGGAGGGUGGAAGUACAUGAGGAUCACCCAUGUACAGGAUAUCAUGCCGAUU |  |  | 6.32 | 6.07
AGCAUGCUAGGAUAUACGGGACAUUAGGGUUCGUUGUGUGGACAUGAGGAUCACCCAUGUAGAAGGAGCGUGCA |  |  | 86.6 | 374
GGACGCGUAGGAUAUGCAAUCGAAGUCGAGUUUUCUGGUGGACAUGAGGAUCACCCAUGUAGAAGGAUGUAGCA |  |  | 44.2 | 33.4
ACUUAUAGAGGAUAUACAGUUUAUUACAUGAGGAUCACCCAUGUUCUUCAAUGUAUAUAAGUAGAAGGCUAAGGAA |  |  | 35 | 175
UCAUUAUAAAUCCAUCAUAACUACAUGAGGAUCACCCAUGUGCAGGAUAUCGAUUAUUUAACUAACGAGAAGGGCAUUUACAGA |  |  | 50.1 | 169
UUUGUCGGAGUAGGAUAUCAAAUAGAGGGUGUAUGAGAAGGACUUAGACAUGAGGAUCACCCAUGUGUGGGUCGCCUCGAUCUC |  |  | 6.88 | 10.9
CACGGGUCAGGAUAUUGUUAGUUUAGUUGUUUGUAUUAGUUCGAGAAGGGACAUGAGGAUCACCCAUGUGGUCA |  |  | 285 | 269
AAGAAGUCAGGAUAUCCUGCUCGUCACUUGCGUGAUGAGUAGGAGAAGGGACAUGAGGAUCACCCAUGUAAAGU |  |  | 51.1 | 56.2
GCAGGCAACGAGAAGGGAGUACAUGAGGAUCACCCAUGUGUCCUCUGCGGCUCAGGAUAUCGCCCUGGGAAAGGUAAGCCUUAA |  |  | 39.7 | 176
CAAUCUCAGAUAGGAUAUAUAGGAUAACUUAAGACCUAACAUGAGGAUCACCCAUGUGAUUAUUCGUAGAAGGAUCAUUGAACC | 205 | 190 |  | 
UGAAAUCAUGUAGGAUAUGCAUGGCGAAGCUACGCAGAAGGACAUGAGGAUCACCCAUGUUCUAGCGUCUGAGUACAGAUGCAA |  |  | 19.6 | 64.9
CCGGAUACGGGUAGCUGACAUGAGGAUCACCCAUGUGAAUCUGAGGAUAUGGAUCCUAAUUGGAUCCAGAAGGCAGUCAGCUAC | 618 | 61.5 |  | 
UGGGUGGUAUGAGGAUAUGCGCGCGAAACGCGCGCAGAAGGCAUGUCAAUAGACAUGAGGAUCACCCAUGUACUAUCCAUCCAA | 91.3 | 9.19 |  | 
GAAUGUUGAGGAUAUACAUGAGGAUCACCCAUGUGUUAGCAGAGUCUGCCCGUCUUCAGUAGAAGGCAACAUUC |  |  | 17.2 | 42.4

Sequence | apparent Kd [1] [nM] | apparent Kd [2] [nM] | apparent Kd [3] [nM] | apparent Kd [4] [nM]
GGUUCCAUCGCAGGAUAUGCUAUCCUUUGGGUAGCAGAAGGGUGAUAACAUGAGGAUCACCCAUGUGGAACCGGGCGUGAGCCC | 177 | 1050 |  | 
ACAUGAGGAUCACCCAUGUAUAGAAUUGAAUGUUAAGAUACGUAGGAUAUCGAGUUUAGUAUGAUCGAGAAGGACGAUCUGAUA | 19.8 | 13.6 |  | 
UUAAAUCAUGUAGGAUAUGCAUGGCGAAGCUACGCAGAAGGACAUGAGGAUCACCCAUGUUAUAGCUUCCCAGUUCGGAGGCAA |  |  | 63.8 | 230
CUUUUGUGAGGAUAUCAGUAGUAAAAAAAUAAAAUUUCUACUGAGAAGGCACAUGAGGAUCACCCAUGUUCCUC |  |  | 34 | 184
AUCAGCUCGUCAGGAUAUACGUCACUGCGUCAGCAGUGUGGUAAGAACACAUGAGGAUCACCCAUGUAGAAGGGACGAGCUGAU |  |  | 6.31 | 7.81
ACAUGAGGAUCACCCAUGUUUUUCGGGUACUCUUUUUACAGCAAGGAUAUGCAUGUUUUUUUUACGCAGAAGGUGCUUUACGUC |  |  | 102 | 165
GUCAGCUCGUGAGGAUAUACAACACUGCUUCGGCAGUGUAUUAGGAUCACAUGAGGAUCACCCAUGUAGAAGGCACGAGCUGAU |  |  | 16.3 | 323
GCACGGCAUGUAGGAUAUCGAGCGCCGGGCGCUCGAGAAGGACAUGAGGAUCACCCAUGUAUUCUCAGUGAGAGAGUGCUGUGC |  |  | 36.1 | 55.9
UAUAUGUGAGGAUAUCAGGUGUGCUAGCGUACUGGUACAUCUGAGAAGGCACAUGAGGAUCACCCAUGUAUCUU |  |  | 29.7 | 110
UUAUUACAUGAGGAUCACCCAUGUGAGGAUAUCGAUGUAACUAGCAGCGUGCGGGACUCGAGAAGGCACUUGGA |  |  | 61.1 | 144
CGUGUGUGAACAGGAUAUUGGAACGUACCUCGCCACAUGAGGAUCACCCAUGUCGUUGCUCACGCCAAGAAGGGUUUACGCCUA | 248 | 226 |  | 
GGUGCGAUGUAGAAGGCAGAUCUGAUUCAGAUCUGAGGAUAUACAUGAGGAUCACCCAUGUAAACGCACCGCACGAGAGUGCAA |  |  | 6.6 | 8.12
UAUGGUAAAGUCAGGAUAUACGUACGUCGUUCUAGGUAGAAGGGACAUGAGGAUCACCCAUGUAUGAUAGUGUU |  |  | 46.5 | 42.8
CGAGGGUGGGACCCACGCUUUCGACAUGAGGAUCACCCAUGUAAGGAUAUCGCGGCCUACCAUAGCGAGAAGGUACGUGCGGGU |  |  | 13 | 25.9
GACAUACAUGAGGAUCACCCAUGUUCAAACGAACAAGGAUAUGUGUGGAAACCAUACUAUACAGAAGGUGUCUGUC | 81.7 | 97.7 |  | 
ACAAGAGCGGAAGGAUAUUUUACAUGAGGAUCACCCAUGUAAUAAAUGAGGAUCACGGAUGUAGUAAAGAAGGUCCGGAUAAGA |  |  | 26.1 | 32.8
GAGAUGUGAGGAUAUCUAGACCGCGGAAGAGCUGCGGUCCGAGAGAAGGCACAUGAGGAUCACCCAUGUGAUGA |  |  | 46.2 | 145
UGGUACUAAGGAGGAUAUGGGAAGAUACAUGAGGAUCACCCAUGUUUAAGAAUGCCGAGAGGCAACUAGAAGGCCCUAGUACCU | 415 | 21.9 |  | 
AUUGAUAUUGAGGAUAUGCUUUUAUUUGUUCUUGCAGAAGGCGAUACAUGAGGAUCACCCAUGUUUAUGGAAGU |  |  | 40.8 | 48
AUAAACGAUCAGGAUAUAUCAAAUCAUAGCUUGAUAGAAGGGAUCACAUGAGGAUCACCCAUGUGAUCUUCUUA |  |  | 14 | 15.8
CUGGUGUGAGGAUAUCAAAGACCUCGGGAUAGUACCGAGGAUGAGAAGGCACAUGAGGAUCACCCAUGUAACAA |  |  | 21.2 | 35.4
ACAUGAGGAUCACCCAUGUUGAAUUAGGAUAUUUGACUGCGCAUGAGGUUCUCCCAUGUUCAACCGGAGAAGGGAUUAAUAAUU | 273 | 150 |  | 
CCUUUGAAGAUCCUGGUUUUCGACAUGAGGAUCACCCAUGUGCAGGAUAUCGUGCCAGUGCUGUGCGAGAAGGGCAGUCUCUGC |  |  | 17.1 | 18.9
UCUUUAUAGAUCCAUUUUAACUACAUGAGGAUCACCCAUGUGCAGGAUAUCGAUUGUUUUACUUUCGAGAAGGGCAAAUUCAGC |  |  | 57.6 | 131
